Measured values reported in ChEMBL document CHEMBL4350999, “Enhanced tumor retention of NTSR1-targeted agents by employing a hydrophilic cysteine cathepsin inhibitor” (Eur J Med Chem, 2019).
The source made the active and inactive calls. The calls are words filed in the database; no cut-off is given here.

How the values were obtained:
Procathepsin L [1] = molecular target: T1, Procathepsin L (Homo sapiens, UniProt P07711); test: Inhibition of human liver cathepsin L assessed as pseudo Michaelis-Menten constant at 10 nM using varying levels of Z-Phe-Arg-AMC as substrate measured every 5 mins for 1 hr by fluorescence assay
[2] = Drug uptake in spleen of SCID mouse xenografted with human HT-29 cells pretreated for 1 hr with colchicine at 1 mg/kg, ip followed by 177Lu labelled compound at 0.37 MBq/mouse, iv measured at 24 hrs by gamma counter analysis; type: ADME, organism-based; conditions: in vivo
Summary of the method: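 HT-29 xenograft SCID mice pretreated with colchicine 1 mg/kg i.p., then given 177Lu conjugate i.v. at 10 μCi (0.37 MBq)/mouse. Tissues excised at 24 h, weighed and gamma counted for %ID/g (n = 5, mean ± SD).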

[3] = Drug retention in liver of mouse xenografted with human HT-29 cells assessed as tissue-conjugate adduct formation at 29.6 MBq co-treated with D-lysine at 40 mg/kg measured after 72 hrs using 177Lu labelled compound by SDS-PAGE analysis; type: ADME, organism-based; conditions: in vivo
[4] = Drug uptake in kidney of SCID mouse xenografted with human HT-29 cells pretreated for 1 hr with colchicine at 1 mg/kg, ip followed by 177Lu labelled compound at 0.37 MBq/mouse, iv measured at 24 hrs by gamma counter analysis; type: ADME, organism-based; conditions: in vivo
Summary of the method: (§1)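 HT-29 flank xenografts in female SCID mice (5 × 10^6 cells in Matrigel, about 80 mm3). Colchicine 1 mg/kg was given i.p. before a tail-vein injection of 10 μCi (0.37 MBq) of purified 177Lu-conjugate. Tissues were taken at 24 h, weighed and gamma-counted as %ID/g; mean ± SD, n = 5.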

[5] = Drug uptake in spleen of SCID mouse xenografted with human HT-29 cells using 177Lu labelled compound at 0.37 MBq/mouse, iv co-treated with D-lysine at 40 mg/kg measured at 24 hrs by gamma counter analysis; type: ADME, organism-based; conditions: in vivo
Summary of the method: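 HT-29 s.c. xenografts in female SCID mice. 177Lu conjugate given i.v. by tail vein at 10 μCi (0.37 MBq)/mouse, co-injected with D-lysine 40 mg/kg. Tissues were taken at 24 h, weighed and gamma counted. Uptake expressed as %ID/g (n = 5, mean ± SD); tumor-to-tissue ratios derived from these values.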

[6] = Drug uptake in blood of SCID mouse xenografted with human HT-29 cells using 177Lu labelled compound at 0.37 MBq/mouse, iv co-treated with D-lysine at 40 mg/kg measured at 24 hrs by gamma counter analysis; type: ADME, organism-based; conditions: in vivo
Summary of the method: (§2)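 Female SCID mice bearing s.c. flank HT-29 xenografts (5 × 10^6 cells in Matrigel, ~80 mm3). Given 10 μCi (0.37 MBq) 177Lu conjugate i.v. by tail vein; groups sacrificed at 4, 24, 72 h. Tissues weighed and gamma-counted as %ID/g, excretion as %ID; n = 5, mean ± SD. Blocking arms: colchicine 1 mg/kg i.p. beforehand, or D-lysine 40 mg/kg co-injected.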

[7] = Drug retention in liver lysates of mouse xenografted with human HT-29 cells assessed as macromolecule associated radioactivity at 29.6 MBq co-treated with D-lysine measured after 72 hrs using 177Lu labelled compound by gamma counter analysis relative to control; type: ADME, tissue-based; conditions: in vivo
[8] = Ratio of drug uptake in SCID mouse xenograted with human HT-29 cells assessed as tumour retention to drug uptake in pancreas of SCID mouse xenografted with human HT-29 cells cotreated with D-lysine at 40 mg/kg measured after 24 hrs using 177Lu labelled compound; type: ADME, organism-based, Tumor/Pancreas; conditions: in vivo
[9] = Drug uptake in lung of SCID mouse xenografted with human HT-29 cells using 177Lu labelled compound at 0.37 MBq/mouse, iv co-treated with D-lysine at 40 mg/kg measured at 24 hrs by gamma counter analysis; type: ADME, organism-based; conditions: in vivo
Summary of the method: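 Female SCID mice bore s.c. HT-29 xenografts (5 × 10^6 cells in Matrigel, about 80 mm3). D-lysine 40 mg/kg was co-injected i.v. with 10 μCi (0.37 MBq) of purified 177Lu-conjugate. Tissues were harvested at 24 h, weighed and gamma-counted, reported as %ID/g; mean ± SD, n = 5.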

[10] = Drug retention in kidney lysates of mouse xenografted with human HT-29 cells assessed as macromolecule associated radioactivity at 29.6 MBq measured after 72 hrs using 177Lu labelled compound by gamma counter analysis relative to control; type: ADME, tissue-based; conditions: in vivo
Summary of the method: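 HT-29 xenograft mice given 800 μCi (29.6 MBq) 177Lu conjugate i.v. and killed at 72 h. Tumor, liver and kidney homogenized in RIPA with protease inhibitor and supernatants run on SDS-PAGE autoradiography. Other supernatant aliquots filtered through 10 kDa MWCO devices to give the % macromolecule-associated radioactivity; n = 3.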

[11] = Drug retention in human HT-29 cells assessed as increase in mean fluorescence intensity at 5 uM incubated for 2 hrs and measured at 24 hrs using natEu labelled compound by lysotracker green staining based confocal microscopic analysis; type: ADME, cell-based; conditions: ht-29, 2 h
Summary of the method: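 HT-29 cells (1.25 × 10^5/well) loaded with natEu conjugate (5 μM), washed, then chased in fresh medium up to 24 h. Lysotracker Green (100 nM) applied 2 h before each read; cells fixed and imaged confocally at 405/488 nm. Per-cell mean fluorescence and Lysotracker co-localization quantified.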

[12] = Drug excretion in SCID mouse xenografted with human HT-29 cells pretreated for 1 hr with colchicine at 1 mg/kg, ip followed by 177Lu labelled compound at 0.37 MBq/mouse, iv measured at 24 hrs by gamma counter analysis; type: ADME, organism-based; conditions: in vivo; summary of the method: as §2
Procathepsin L [13] = molecular target: T1, Procathepsin L; test: Binding affinity to cathepsin L in human HT-29 cells assessed as intracellular adduct formation at 0.74 MBq incubated for 4 hrs and measured after 24 hrs in presence of DOTA-beta-ala-[N-alpha-Me8, Dmt11, Tle12] NT6-13 using 177Lu labelled compound by SDS-PAGE analysis; type: cell-based; design: dose or concentration left out as unconfirmed
Summary of the method: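 HT-29 cells (1 × 10^6/well) incubated 4 h at 37 °C with 177Lu conjugate (20 μCi, 0.74 MBq) in 1 mL medium, with or without E-64 (10 μM) or NTSR1 peptide N1 (20 μM). Cells washed and refed; at set times cells pooled, RIPA-lysed with protease inhibitor. Lysates heated 85 °C 2 min, run on 16% tris-glycine SDS-PAGE, and phosphor autoradiography taken after 72 h exposure.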

[14] = Drug uptake in liver of SCID mouse xenografted with human HT-29 cells pretreated for 1 hr with colchicine at 1 mg/kg, ip followed by 177Lu labelled compound at 0.37 MBq/mouse, iv measured at 24 hrs by gamma counter analysis; type: ADME, organism-based; conditions: in vivo; summary of the method: as §1
[15] = Drug uptake in muscle of SCID mouse xenografted with human HT-29 cells pretreated for 1 hr with colchicine at 1 mg/kg, ip followed by 177Lu labelled compound at 0.37 MBq/mouse, iv measured at 24 hrs by gamma counter analysis; type: ADME, organism-based, Muscle tissue; conditions: in vivo; summary of the method: as §1
[16] = Drug uptake in brain of SCID mouse xenografted with human HT-29 cells pretreated for 1 hr with colchicine at 1 mg/kg, ip followed by 177Lu labelled compound at 0.37 MBq/mouse, iv measured at 24 hrs by gamma counter analysis; type: ADME, organism-based; conditions: in vivo; summary of the method: as §1

T1 sequence (P07711 114-333 limits assumed): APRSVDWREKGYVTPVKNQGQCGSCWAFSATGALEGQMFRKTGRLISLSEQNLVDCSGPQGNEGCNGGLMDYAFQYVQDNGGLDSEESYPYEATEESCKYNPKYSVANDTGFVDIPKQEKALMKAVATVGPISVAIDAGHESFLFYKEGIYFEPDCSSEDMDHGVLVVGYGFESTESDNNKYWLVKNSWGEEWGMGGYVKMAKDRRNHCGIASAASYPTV

With `Cc1cc(O)cc(C)c1C[C@H](NC(=O)[C@@H]1CCCN1C(=O)[C@H](CCCNC(=N)N)NC(=O)[C@H](CCCNC(=N)N)N(C)C(=O)[C@@H]1CCCN1C(=O)[C@H](CCCCN)NC(=O)[C@@H](CO)NC(=O)[C@@H](CO)NC(=O)[C@@H](CO)NC(=O)[C@H](Cc1cn(CCNC(=O)[C@H](CCCNC(=N)N)NC(=O)[C@H](CC(C)C)NC(=O)CCC(=O)O)nn1)NC(=O)CN1CCN(CC(=O)O)CCN(CC(=O)O)CCN(CC(=O)O)CC1)C(=O)N[C@H](C(=O)N[C@@H](CC(C)C)C(=O)O)C(C)(C)C` the K (Procathepsin L [1]) was 37 µM.

For `Cc1cc(O)cc(C)c1C[C@H](NC(=O)[C@@H]1CCCN1C(=O)[C@H](CCCNC(=N)N)NC(=O)[C@H](CCCNC(=N)N)N(C)C(=O)[C@@H]1CCCN1C(=O)[C@H](CCCCN)NC(=O)[C@@H](CO)NC(=O)[C@@H](CO)NC(=O)[C@@H](CO)NC(=O)[C@H](Cc1cn(CCNC(=O)[C@H](CCCNC(=N)N)NC(=O)[C@H](CC(C)C)NC(=O)C2OC2C(=O)O)nn1)NC(=O)CN1CCN(CC(=O)O)CCN(CC(=O)O)CCN(CC(=O)O)CC1)C(=O)N[C@H](C(=O)N[C@@H](CC(C)C)C(=O)O)C(C)(C)C` (stereo partly specified), the Drug uptake [2] was 4 % ID/g, the Drug uptake [3] was “Not Active” and the Drug uptake [4] was 26 % ID/g. For the same compound, the Drug uptake [5] was 1.1 % ID/g, the Drug uptake [6] was 0.02 % ID/g and the Drug uptake [7] was 80%. It also gave a Ratio [8] of 75, a Drug uptake [9] of 0.41 % ID/g and a Drug uptake [10] of 80%. The Drug uptake [11] was “Active”, the Drug excretion [12] was 85 %ID and the Activity (Procathepsin L [13]) was “inactive”. The Drug uptake [14] was 1.4 % ID/g, the Drug uptake [15] was 0.06 % ID/g and the Drug uptake [16] was 0.07 % ID/g.
